What was measured:
[1] = system: HCT-116 (human colorectal carcinoma); test: MTT anti-proliferative assay on HCT-116; format: cell-based; details: HCT-116, 48 h, read-out: IC50 (μM) ± SD HCT-116
Procedure, shortened: (§1)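 Cells grown at 37 °C in humidified 5% CO2 and seeded at 5 × 10^4 per well. Exposed 48 h at 37 °C to a concentration series of test compound, or doxorubicin as positive control, in serum-free medium with DMSO. MTT solution (2.5 mg ml−1) added for 4 h, formazan dissolved in DMSO, absorbance read at 590 nm. Viability taken as percent of untreated control; technical triplicate, three biological replicates, mean ± SD; IC50 by probit analysis.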

[2] = system: MCF-7 (human breast adenocarcinoma); test: MTT anti-proliferative assay on MCF-7; format: cell-based; details: MCF7, 48 h, read-out: IC50 (μM) ± SD MCF-7, MTT, 48 h, MCF-7
Procedure, shortened: as §1

[3] = system: human liver carcinoma (HepG-2); test: MTT anti-proliferative assay on HepG-2; format: cell-based; details: HepG2, 48 h, read-out: IC50 (μM) ± SD HepG-2, MTT, 48 h, HepG-2
Procedure, shortened: as §1

MCF-7 cells [4] = test: Apoptosis assay; format: cell-based, human
mTOR = mTOR (Homo sapiens, UniProt P42345); test: In vitro m-TOR activity assay; format: biochemical
MCF-7 cells [5] = test: Cell cycle analysis; format: cell-based, human
Procedure, shortened: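 MCF-7 cells seeded at 8 × 10^4, held overnight at 37 °C with 5% CO2, then treated 48 h with test compound. Pelleted at 300 g for 5 min and fixed in 70% ethanol on ice for 15 min. Flow cytometry run within 1 h of staining.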

EGFR = EGFR (Homo sapiens, UniProt P00533); test: In vitro EGFR kinase activity assay; format: biochemical
Sequence of EGFR (P00533 25-1210): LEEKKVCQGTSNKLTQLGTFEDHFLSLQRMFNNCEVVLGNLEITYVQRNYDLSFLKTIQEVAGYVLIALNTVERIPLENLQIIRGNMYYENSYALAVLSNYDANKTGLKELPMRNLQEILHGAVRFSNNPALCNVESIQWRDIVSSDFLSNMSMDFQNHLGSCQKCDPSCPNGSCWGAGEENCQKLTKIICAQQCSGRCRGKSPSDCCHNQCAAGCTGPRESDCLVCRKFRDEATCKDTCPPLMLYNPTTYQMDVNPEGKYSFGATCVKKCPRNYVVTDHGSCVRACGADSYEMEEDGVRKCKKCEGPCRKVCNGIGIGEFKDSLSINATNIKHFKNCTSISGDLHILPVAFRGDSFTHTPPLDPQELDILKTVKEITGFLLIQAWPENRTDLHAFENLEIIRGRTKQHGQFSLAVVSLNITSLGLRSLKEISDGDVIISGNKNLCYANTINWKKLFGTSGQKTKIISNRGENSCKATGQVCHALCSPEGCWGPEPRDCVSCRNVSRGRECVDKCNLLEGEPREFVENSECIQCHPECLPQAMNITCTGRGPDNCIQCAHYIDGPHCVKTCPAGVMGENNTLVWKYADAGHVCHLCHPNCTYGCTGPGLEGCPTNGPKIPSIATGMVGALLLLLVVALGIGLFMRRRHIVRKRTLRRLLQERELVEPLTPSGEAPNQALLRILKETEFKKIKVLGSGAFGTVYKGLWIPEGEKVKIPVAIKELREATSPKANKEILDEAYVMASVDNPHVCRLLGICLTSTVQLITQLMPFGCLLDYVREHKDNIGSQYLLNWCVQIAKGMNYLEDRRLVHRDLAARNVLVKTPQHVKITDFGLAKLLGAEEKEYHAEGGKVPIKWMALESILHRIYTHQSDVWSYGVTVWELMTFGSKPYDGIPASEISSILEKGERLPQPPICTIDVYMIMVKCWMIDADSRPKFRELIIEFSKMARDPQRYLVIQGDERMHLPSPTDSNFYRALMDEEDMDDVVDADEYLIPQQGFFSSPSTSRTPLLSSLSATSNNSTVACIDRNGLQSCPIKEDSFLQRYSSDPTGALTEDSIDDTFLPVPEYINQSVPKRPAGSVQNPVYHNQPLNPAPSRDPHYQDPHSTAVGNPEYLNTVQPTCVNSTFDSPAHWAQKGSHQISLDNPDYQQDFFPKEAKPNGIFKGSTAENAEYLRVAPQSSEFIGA

PI3Kβ (p110β/p85α) = PI3Kβ (p110β/p85α) (Homo sapiens, UniProt P42338); test: In vitro PI3K activity assay; format: biochemical
Sequence of PI3Kβ (p110β/p85α) (P42338 whole entry): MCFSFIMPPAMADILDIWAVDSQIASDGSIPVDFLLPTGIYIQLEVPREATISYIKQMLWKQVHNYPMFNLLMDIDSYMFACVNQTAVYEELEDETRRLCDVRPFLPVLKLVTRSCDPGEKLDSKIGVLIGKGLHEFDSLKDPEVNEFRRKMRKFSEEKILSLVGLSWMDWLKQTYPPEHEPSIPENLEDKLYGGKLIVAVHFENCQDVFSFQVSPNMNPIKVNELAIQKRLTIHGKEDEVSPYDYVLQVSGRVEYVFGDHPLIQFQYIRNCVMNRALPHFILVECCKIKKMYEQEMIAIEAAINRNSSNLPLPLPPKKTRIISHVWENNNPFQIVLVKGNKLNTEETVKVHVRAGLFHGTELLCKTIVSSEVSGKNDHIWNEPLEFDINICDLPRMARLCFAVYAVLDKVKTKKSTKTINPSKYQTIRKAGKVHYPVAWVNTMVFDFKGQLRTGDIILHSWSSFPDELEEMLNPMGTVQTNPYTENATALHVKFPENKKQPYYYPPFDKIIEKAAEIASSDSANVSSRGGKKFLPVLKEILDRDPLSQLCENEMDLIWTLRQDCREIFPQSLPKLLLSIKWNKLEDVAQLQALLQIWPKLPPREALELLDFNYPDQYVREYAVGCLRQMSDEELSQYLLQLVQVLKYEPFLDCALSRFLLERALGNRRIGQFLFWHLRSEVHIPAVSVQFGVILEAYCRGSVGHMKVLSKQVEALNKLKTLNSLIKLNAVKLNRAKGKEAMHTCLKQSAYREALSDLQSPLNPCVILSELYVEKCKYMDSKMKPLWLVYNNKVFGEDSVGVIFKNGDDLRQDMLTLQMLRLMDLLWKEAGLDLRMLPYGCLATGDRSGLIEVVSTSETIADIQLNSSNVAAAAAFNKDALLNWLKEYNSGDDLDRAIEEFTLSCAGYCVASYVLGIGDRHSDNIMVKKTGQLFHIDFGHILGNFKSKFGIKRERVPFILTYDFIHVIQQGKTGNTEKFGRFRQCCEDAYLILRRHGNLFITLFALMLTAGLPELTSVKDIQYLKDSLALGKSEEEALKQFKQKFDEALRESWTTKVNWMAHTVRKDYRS
Sequence of PI3Kβ (p110β/p85α) (P27986 whole entry partner): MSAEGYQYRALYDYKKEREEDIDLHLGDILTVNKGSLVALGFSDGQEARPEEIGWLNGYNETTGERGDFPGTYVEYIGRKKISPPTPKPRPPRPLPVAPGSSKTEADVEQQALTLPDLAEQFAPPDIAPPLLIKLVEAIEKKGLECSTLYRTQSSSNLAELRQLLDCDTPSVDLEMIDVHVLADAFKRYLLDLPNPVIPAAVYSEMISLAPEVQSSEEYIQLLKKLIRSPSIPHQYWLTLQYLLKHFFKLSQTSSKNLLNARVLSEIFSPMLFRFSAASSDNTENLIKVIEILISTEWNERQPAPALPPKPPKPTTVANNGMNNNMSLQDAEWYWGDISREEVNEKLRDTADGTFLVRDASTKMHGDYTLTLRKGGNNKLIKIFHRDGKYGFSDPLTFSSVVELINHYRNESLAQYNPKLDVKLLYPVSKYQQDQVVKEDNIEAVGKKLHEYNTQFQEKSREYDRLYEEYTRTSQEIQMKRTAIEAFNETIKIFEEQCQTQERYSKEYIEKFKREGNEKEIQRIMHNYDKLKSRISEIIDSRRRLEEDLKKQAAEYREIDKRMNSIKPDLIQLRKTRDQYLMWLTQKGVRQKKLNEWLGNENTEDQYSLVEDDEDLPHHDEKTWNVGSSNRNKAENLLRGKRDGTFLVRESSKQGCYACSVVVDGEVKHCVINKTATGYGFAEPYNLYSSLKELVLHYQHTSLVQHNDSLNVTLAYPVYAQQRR

Row | Structure (SMILES) | IC50 [1] [µM] | IC50 [2] [µM] | IC50 [3] [µM] | effect on apoptosis (MCF-7 cells [4]) | IC50 (mTOR) [µM] | effect on cell cycle progression (MCF-7 cells [5]) | IC50 (EGFR) [µM] | IC50 (PI3Kβ (p110β/p85α)) [µM]
1 | CC(=NN=C1SCC(=O)N1C)c1c(O)c2ccccc2oc1=O [Compound 7b, 3-Methyl-2-{[1-(4-hydroxy-2-oxo-2H-chromen-3-yl)-ethylidene]-hydrazono}-thiazolidin-4-one] | 41.2 ± 3.9 | 32.8 ± 3.5 | 65.7 ± 5.1 |  |  |  |  | 
2 | CC(=NN=C1NC(=O)C(C)S1)c1c(O)c2ccccc2oc1=O (centres unmarked) [Compound 8a, 5-Methyl-2-{[1-(4-hydroxy-2-oxo-2H-chromen-3-yl)-ethylidene]-hydrazono}-thiazolidin-4-one] | 38.3 ± 4.2 | 27.4 ± 1.9 | 42.4 ± 3.5 |  |  |  |  | 
3 | CC(=NN=C1SC(C)C(=O)N1C)c1c(O)c2ccccc2oc1=O (centres unmarked) [Compound 8b, 3,5-Dimethyl-2-{[1-(4-hydroxy-2-oxo-2H-chromen-3-yl)-ethylidene]-hydrazono}-thiazolidin-4-one] | 44.8 ± 4.5 | 26.1 ± 3.5 | 67.2 ± 4.9 |  |  |  |  | 
4 | CCOC(=O)c1sc(=NN=C(C)c2c(O)c3ccccc3oc2=O)[nH]c1C [Compound 6a, 4-Methyl-2-{[1-(4-hydroxy-2-oxo-2H-chromen-3-yl)-ethylidene]-hydrazono}-2,3-dihydro-thiazole-5-carboxylic acid ethyl ester] | 20.4 ± 1.9 | 6.4 ± 0.5 | 57.2 ± 4.3 | increase in the early and late cellular apoptosis | 0.719 ± 0.04 | cell growth arrest at S phase | 0.184 ± 0.01 | 0.131 ± 0.007
5 | CC(=O)c1sc(=NN=C(C)c2c(O)c3ccccc3oc2=O)n(C)c1C [Compound 4b, 3-{1-[(5-Acetyl-3,4-dimethyl-3H-thiazol-2-ylidene)-hydrazono]-ethyl}-4-hydroxy-2H-chromen-2-one] | 24.3 ± 2.7 | 32.7 ± 3.5 | 57.1 ± 4.3 |  |  |  |  | 
6 | CCOC(=O)c1sc(=NN=C(C)c2c(O)c3ccccc3oc2=O)n(CC)c1C [Compound 6c, 3-Ethyl-4-methyl-2-{[1-(4-hydroxy-2-oxo-2H-chromen-3-yl)-ethylidene]-hydrazono}-2,3-dihydro-thiazole-5-carboxylic acid ethyl ester] | 24.7 ± 1.6 | 20.7 ± 2.1 | 45.1 ± 4.1 |  |  |  |  | 
7 | CCn1c(C)c(N=Nc2ccc(C)cc2)sc1=NN=C(C)c1c(O)c2ccccc2oc1=O [Compound 9f, 3-{1-[(3-Ethyl-4-methyl-5-(4-tolyl)azo-3H-thiazol-2-ylidene)-hydrazono]-ethyl}-4-hydroxy-2H-chromen-2-one] | 40.1 ± 4.7 | 17.8 ± 1.1 | 82.1 ± 6.1 |  |  |  |  | 
8 | CC(=NN=c1sc(N=Nc2ccccc2)c(C)n1C)c1c(O)c2ccccc2oc1=O [Compound 9b, 3-{1-[(3,4-Dimethyl-5-phenylazo-3H-thiazol-2-ylidene)-hydrazono]-ethyl}-4-hydroxy-2H-chromen-2-one] | 37.9 ± 2.5 | 32.3 ± 3.5 | 64.1 ± 5.5 |  |  |  |  | 
9 | CCOC(=O)c1sc(=NN=C(C)c2c(O)c3ccccc3oc2=O)n(C)c1C [Compound 6b, 3,4-Dimethyl-2-{[1-(4-hydroxy-2-oxo-2H-chromen-3-yl)-ethylidene]-hydrazono}-2,3-dihydro-thiazole-5-carboxylic acid ethyl ester] | 5.9 ± 0.7 | 11.2 ± 1.1 | 41.4 ± 2.9 |  | 1.45 ± 0.08 |  | 0.563 ± 0.03 | 0.361 ± 0.02
10 | CCn1c(C)csc1=NN=C(C)c1c(O)c2ccccc2oc1=O [Compound 3c, 3-{1-[(3-Ethyl-4-methyl-3H-thiazol-2-ylidene)-hydrazono]-ethyl}-4-hydroxy-2H-chromen-2-one] | 36.3 ± 3.5 | 36.5 ± 4.2 | 68.2 ± 5.6 |  |  |  |  | 
11 | COc1cccc2c1C(=O)c1c(O)c3c(c(O)c1C2=O)C[C@@](O)(C(=O)CO)C[C@@H]3O[C@H]1C[C@H](N)[C@H](O)[C@H](C)O1 [Doxorubicin, reference compound] | 21.8 ± 2.9 | 16.7 ± 1.5 | 63.2 ± 5.8 |  |  |  |  | 
12 | CC(=NN=c1sc(N=Nc2ccc(C)cc2)c(C)n1C)c1c(O)c2ccccc2oc1=O [Compound 9e, 3-{1-[(3,4-Dimethyl-5-(4-tolyl)azo-3H-thiazol-2-ylidene)-hydrazono]-ethyl}-4-hydroxy-2H-chromen-2-one] | 55.2 ± 5.1 | 23.3 ± 1.9 | 74.4 ± 5.9 |  |  |  |  | 
13 | CNC(=S)NN=C(C)c1c(O)c2ccccc2oc1=O [Compound 2b, 4-Methyl-1-(1-(4-hydroxy-2-oxo-2H-chromen-3-yl)ethylidene)thiosemicarbazide] | 7.2 ± 0.6 | 13.6 ± 1.5 | 48.1 ± 3.9 |  | 2.96 ± 0.18 |  | 2.28 ± 0.14 | 1.33 ± 0.074
14 | CC(=O)c1sc(=NN=C(C)c2c(O)c3ccccc3oc2=O)[nH]c1C [Compound 4a, 3-{1-[(5-Acetyl-4-methyl-3H-thiazol-2-ylidene)-hydrazono]-ethyl}-4-hydroxy-2H-chromen-2-one] | 31.4 ± 3.1 | 25.6 ± 3.1 | 48.8 ± 3.1 |  |  |  |  | 
15 | CC(=NN=c1scc(-c2ccccc2)n1C)c1c(O)c2ccccc2oc1=O [Compound 5b, 3-{1-[(3-Methyl-4-phenyl-3H-thiazol-2-ylidene)-hydrazono]-ethyl}-4-hydroxy-2H-chromen-2-one] | 42.4 ± 4.1 | 34.6 ± 2.9 | 66.4 ± 5.6 |  |  |  |  | 
16 | CCn1c(C)c(N=Nc2ccccc2)sc1=NN=C(C)c1c(O)c2ccccc2oc1=O [Compound 9c, 3-{1-[(3-Ethyl-4-methyl-5-phenylazo-3H-thiazol-2-ylidene)-hydrazono]-ethyl}-4-hydroxy-2H-chromen-2-one] | 47.2 ± 4.5 | 32.8 ± 2.8 | 60.9 ± 4.8 |  |  |  |  | 
17 | CC(=NN=c1[nH]c(C)cs1)c1c(O)c2ccccc2oc1=O [Compound 3a, 3-{1-[(4-Methyl-3H-thiazol-2-ylidene)-hydrazono]-ethyl}-4-hydroxy-2H-chromen-2-one] | 32.6 ± 3.1 | 34.5 ± 3.6 | 42.5 ± 4.1 |  |  |  |  | 
18 | CC(=NN=c1scc(C)n1C)c1c(O)c2ccccc2oc1=O [Compound 3b, 3-{1-[(3,4-Dimethyl-3H-thiazol-2-ylidene)-hydrazono]-ethyl}-4-hydroxy-2H-chromen-2-one] | 27.2 ± 2.9 | 34.9 ± 3.1 | 46.1 ± 3.7 |  |  |  |  | 
19 | CC(=NN=c1[nH]c(C)c(N=Nc2ccc(C)cc2)s1)c1c(O)c2ccccc2oc1=O [Compound 9d, 3-{1-[(4-Methyl-5-(4-tolyl)azo-3H-thiazol-2-ylidene)-hydrazono]-ethyl}-4-hydroxy-2H-chromen-2-one] | 45.6 ± 4.2 | 26.3 ± 2.5 | 57.2 ± 4.6 |  |  |  |  | 
20 | CC(=NN=c1[nH]c(C)c(N=Nc2ccccc2)s1)c1c(O)c2ccccc2oc1=O [Compound 9a, 3-{1-[(4-Methyl-5-phenylazo-3H-thiazol-2-ylidene)-hydrazono]-ethyl}-4-hydroxy-2H-chromen-2-one] | 33.9 ± 2.8 | 33.4 ± 2.8 | 71.2 ± 5.1 |  |  |  |  | 
21 | CCN1C(=O)C(C)SC1=NN=C(C)c1c(O)c2ccccc2oc1=O (centres unmarked) [Compound 8c, 3-Ethyl-5-methyl-2-{[1-(4-hydroxy-2-oxo-2H-chromen-3-yl)-ethylidene]-hydrazono}-thiazolidin-4-one] | 44.9 ± 4.3 | 7.4 ± 0.9 | 80.2 ± 5.9 |  |  |  |  | 
22 | CCn1c(C)c(C(C)=O)sc1=NN=C(C)c1c(O)c2ccccc2oc1=O [Compound 4c, 3-{1-[(5-Acetyl-3-ethyl-4-methyl-3H-thiazol-2-ylidene)-hydrazono]-ethyl}-4-hydroxy-2H-chromen-2-one] | 38.9 ± 3.2 | 33.7 ± 3.2 | 62.5 ± 3.9 |  |  |  |  | 

— article PMC10548181 (RSC Advances, 2023)
